Source: ChEMBL document CHEMBL3877306, “Triazole Ureas Act as Diacylglycerol Lipase Inhibitors and Prevent Fasting-Induced Refeeding” (J Med Chem, 2017)
Calls of active or inactive are those of the source. No cut-off for these calls is given here.

What was measured:
[1] = molecular target: T1, Monoacylglycerol lipase ABHD6 (Mus musculus, UniProt Q8R2Y0); assay: Inhibition of MB064 probe binding to ABHD6 in mouse brain membrane proteome preincubated for 30 mins followed by MB064 probe addition measured after 20 mins by gel-based competitive activity based protein profiling assay; assay type: cell membranes
T1 sequence (Q8R2Y0 whole entry): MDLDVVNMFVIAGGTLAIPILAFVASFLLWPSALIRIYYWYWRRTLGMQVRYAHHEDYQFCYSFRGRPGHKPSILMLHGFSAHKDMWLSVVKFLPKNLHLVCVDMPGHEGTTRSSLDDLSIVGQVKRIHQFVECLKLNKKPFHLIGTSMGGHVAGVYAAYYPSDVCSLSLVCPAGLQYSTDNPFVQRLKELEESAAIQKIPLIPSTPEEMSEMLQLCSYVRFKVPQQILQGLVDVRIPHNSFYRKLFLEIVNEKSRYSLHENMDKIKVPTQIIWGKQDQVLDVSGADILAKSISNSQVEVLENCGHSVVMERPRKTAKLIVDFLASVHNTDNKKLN
How it was run: (§1)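 Mouse brain membrane proteome (2 mg/mL) preincubated with inhibitor or DMSO vehicle for 30 min at r.t., then labelled with MB064 at 250 nM final for 20 min at r.t. and quenched in Laemmli buffer. Fluorescent bands were quantified against vehicle set to 100%, and IC50 was taken from a variable-slope log(inhibitor) vs normalized response fit. n = 3.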

[2] = molecular target: T2, Monoacylglycerol lipase ABHD6 (Homo sapiens, UniProt Q9BV23); assay: Inhibition of human ABHD6 using 2-AG as natural substrate by fluorescence based assay
T2 sequence (Q9BV23 whole entry): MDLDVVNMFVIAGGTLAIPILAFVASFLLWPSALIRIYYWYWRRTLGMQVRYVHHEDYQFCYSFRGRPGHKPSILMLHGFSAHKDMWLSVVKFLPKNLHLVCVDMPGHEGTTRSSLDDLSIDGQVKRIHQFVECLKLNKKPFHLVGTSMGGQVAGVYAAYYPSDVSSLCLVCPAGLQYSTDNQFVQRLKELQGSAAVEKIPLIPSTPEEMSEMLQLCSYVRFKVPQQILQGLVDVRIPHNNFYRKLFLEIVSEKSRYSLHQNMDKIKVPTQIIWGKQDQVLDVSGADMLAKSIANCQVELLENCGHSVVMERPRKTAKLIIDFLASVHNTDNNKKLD
How it was run: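 Coupled fluorescence assay: 2-AG hydrolysis detected via glycerol kinase, glycerol-3-phosphate oxidase and HRP (0.2 U/mL each), 0.125 mM ATP and 10 µM Amplifu Red. Conditions: 25 µM 2-AG, 0.5% acetonitrile, 5% DMSO, ABHD6 membrane protein 40 µg/mL final. n = 4.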

Mus musculus [3] = species: Mus musculus; assay: Selectivity ratio of IC50 for ABHD6 in mouse brain membrane proteome to IC50 for DAGLalpha in mouse brain membrane proteome; assay type: cell membranes
How it was run: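 Ratio of DAGLα and ABHD6 […] values, both from competitive gel ABPP in mouse brain membrane proteome. Inhibitor was preincubated 30 min at r.t., then MB064 (250 nM final) was added for 20 min. Band intensities were normalized to vehicle and fitted with a variable-slope curve. n = 3.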

Mus musculus [4] = assay: Toxicity in 18 hrs fasted C57Bl/6J mouse model of fasting-induced refeeding assessed as effect on locomotor activity at 50 mg/kg, ip administered as single dose 30 mins prior to refeeding measured after 24 hrs; assay type: organism-based; conditions: in vivo
Mus musculus [5] = assay: Reduction in carbohydrate oxidation in 18 hrs fasted C57Bl/6J mouse model of fasting-induced refeeding at 50 mg/kg, ip administered as single dose 30 mins prior to refeeding measured after 20 mins; assay type: functional, organism-based
Mus musculus [6] = assay: Inhibition of fasting-induced refeeding in 18 hrs fasted C57Bl/6J mouse at 50 mg/kg, ip administered as single dose 30 mins prior to refeeding measured up to 4 hrs; assay type: functional, organism-based
Mus musculus [7] = assay: Increase in fat oxidation in 18 hrs fasted C57Bl/6J mouse model of fasting-induced refeeding at 50 mg/kg, ip administered as single dose 30 mins prior to refeeding measured after 20 mins; assay type: functional, organism-based
[8] = molecular target: T3, Diacylglycerol lipase-alpha (Mus musculus, UniProt Q6WQJ1); assay: (§2) Inhibition of MB064 probe binding to DAGLalpha in mouse brain membrane proteome preincubated for 30 mins followed by MB064 probe addition measured after 20 mins by gel-based competitive activity based protein profiling assay; assay type: cell membranes; how it was run: as §1
T3 sequence (Q6WQJ1 whole entry): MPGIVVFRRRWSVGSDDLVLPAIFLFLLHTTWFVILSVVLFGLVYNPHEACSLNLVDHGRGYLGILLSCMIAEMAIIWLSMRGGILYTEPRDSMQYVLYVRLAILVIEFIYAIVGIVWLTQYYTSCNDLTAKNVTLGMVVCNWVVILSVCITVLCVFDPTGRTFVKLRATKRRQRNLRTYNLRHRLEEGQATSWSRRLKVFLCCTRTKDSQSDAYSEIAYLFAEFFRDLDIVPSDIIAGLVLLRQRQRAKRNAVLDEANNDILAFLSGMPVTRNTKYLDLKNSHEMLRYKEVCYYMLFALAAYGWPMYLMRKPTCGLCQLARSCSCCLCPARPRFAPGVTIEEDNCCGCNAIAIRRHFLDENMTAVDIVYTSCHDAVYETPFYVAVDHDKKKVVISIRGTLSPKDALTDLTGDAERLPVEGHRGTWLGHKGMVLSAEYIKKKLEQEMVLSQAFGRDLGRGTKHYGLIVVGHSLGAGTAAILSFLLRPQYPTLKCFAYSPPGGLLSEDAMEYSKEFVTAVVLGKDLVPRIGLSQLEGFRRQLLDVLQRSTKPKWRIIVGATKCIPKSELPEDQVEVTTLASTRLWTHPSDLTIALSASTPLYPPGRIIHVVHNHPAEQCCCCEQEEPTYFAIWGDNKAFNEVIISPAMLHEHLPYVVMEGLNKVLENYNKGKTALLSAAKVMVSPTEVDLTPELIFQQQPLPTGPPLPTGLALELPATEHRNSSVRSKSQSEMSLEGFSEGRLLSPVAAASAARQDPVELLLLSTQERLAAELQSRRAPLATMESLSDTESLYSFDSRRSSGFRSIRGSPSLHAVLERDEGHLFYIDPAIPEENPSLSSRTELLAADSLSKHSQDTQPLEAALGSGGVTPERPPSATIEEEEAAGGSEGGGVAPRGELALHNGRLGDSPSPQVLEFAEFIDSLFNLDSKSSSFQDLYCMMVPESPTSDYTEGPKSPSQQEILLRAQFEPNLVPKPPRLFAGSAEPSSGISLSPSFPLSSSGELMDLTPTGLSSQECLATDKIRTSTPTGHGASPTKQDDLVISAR

[9] = molecular target: T4, Diacylglycerol lipase-alpha (Mus musculus) (UniProt Q6WQJ1); assay: as §2; assay type: cell membranes; how it was run: as §1
T4 sequence (whole entry): T3 sequence (Q6WQJ1 whole entry)

Mus musculus [10] = assay: Ex vivo inhibition of FP-TAMRA probe binding to carboxylesterase in mouse liver at 3 to 50 mg/kg, ip after 4 hrs by gel-based competitive activity based protein profiling assay; assay type: functional, organism-based

- IC50 [1]: 79.4 nM
- IC50 [2]: 2.51 nM
- Ratio IC50 (Mus musculus [3]): 126
- IC50 [8]: 0.631 nM
- inhibition [9]: Dose-dependent effect
Structure (SMILES): C#CCO[C@@H]1CC[C@H](Cc2ccccc2)N(C(=O)n2ncc(C(O)(c3ccc(F)cc3)c3ccc(F)cc3)n2)C1
- Activity (Mus musculus [4]): Non-Toxic
- Activity (Mus musculus [5]): Active
- inhibition (Mus musculus [6]): Active
- Activity (Mus musculus [7]): Active
- inhibition (Mus musculus [10]): Active
